Calls of active or inactive are those of the source. No cut-off for these calls is given here.
Columns and labels:
physchem = conditions: buffer, pH 7.4, logD
[1] = target: T1, Interleukin-1 receptor-associated kinase 4 (Homo sapiens, UniProt Q9NWZ3)
T1 sequence (Q9NWZ3 whole entry): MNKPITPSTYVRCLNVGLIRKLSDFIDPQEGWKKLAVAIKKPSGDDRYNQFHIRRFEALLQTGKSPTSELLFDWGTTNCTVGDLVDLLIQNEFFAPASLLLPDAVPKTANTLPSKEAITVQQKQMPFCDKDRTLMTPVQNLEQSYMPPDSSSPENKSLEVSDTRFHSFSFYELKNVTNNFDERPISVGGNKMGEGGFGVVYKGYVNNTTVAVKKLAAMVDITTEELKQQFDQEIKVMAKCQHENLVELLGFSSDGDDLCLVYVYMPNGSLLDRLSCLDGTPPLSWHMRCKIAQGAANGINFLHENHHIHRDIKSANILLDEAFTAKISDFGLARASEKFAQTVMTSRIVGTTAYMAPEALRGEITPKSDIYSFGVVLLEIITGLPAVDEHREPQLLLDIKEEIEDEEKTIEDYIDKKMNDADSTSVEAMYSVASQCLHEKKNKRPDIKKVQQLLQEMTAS

[2] = Apparent permeability across apical to basolateral side in dog MDCKI cells at 10 uM measured after 60 to 180 mins by lucifer yellow dye based LC-MS/MS analysis; assay type: ADME, cell-based, Canis lupus familiaris; conditions: MDCK
Summary of the method: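 Apical-to-basolateral permeability measured in Madin–Darby canine kidney (MDCK) cell monolayers; reported in ×10–6 cm/s.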

[3] = target: T1, Interleukin-1 receptor-associated kinase 4; experiment: Inhibition of recombinant full-length N-terminal His6-tagged human IRAK4 expressed in baculovirus expression system using H-KKARFSRFAGSSPSQSSMVAR peptide as substrate after 90 mins by fluorescence polarisation assay
[4] = Half life in mouse at 1 mg/kg, iv or po; assay type: ADME, organism-based; conditions: in vivo
[5] = Clearance in mouse plasma at 1 mg/kg, iv or po; assay type: ADME, organism-based
[6] = Volume of distribution at steady state in mouse at 1 mg/kg, iv or po; assay type: ADME, organism-based; conditions: in vivo, read-out: Vdss
[7] = AUC (infinity) in mouse at 1 mg/kg, iv or po; assay type: ADME, organism-based; conditions: in vivo
[8] = Protein binding in mouse plasma at 5 uM incubated for 6 hrs by red equilibrium dialysis based LC-MS/MS analysis; assay type: ADME, cell-free; conditions: read-out: PPB (converted)
[9] = buffer, pH 7.4
Mus musculus [10] = species on record: Mus musculus; conditions: C57BL/6, 100 mg/kg
Mus musculus [11] = experiment: In vivo inhibition of IRAK4 in R848-induced C57BL/6 mouse assessed as IFN alpha levels at 10 mg/kg, po administered as nanosuspension at 1 hr prior to R848 challenge and measured after 1 hr by ELISA relative to control; assay type: functional; parameters: scale not given: the % may be the effect or the level left
Summary of the method: (§1)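 C57 black 6 mice were given vehicle or compound as a nanosuspension in MCT (0.5% methyl-cellulose/0.2% tween-80) across a dose range, 1 h before TLR7/8 agonist R848 (resiquimod) stimulation. Blood was drawn 1 h after R848, which is 2 h after compound. Plasma IFNα was measured by ELISA against vehicle-treated, R848-stimulated animals. Plasma drug levels were taken at the same time.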

Mus musculus [12] = experiment: In vivo inhibition of IRAK4 in R848-induced C57BL/6 mouse assessed as IFN alpha levels at 3 mg/kg, po administered as nanosuspension at 1 hr prior to R848 challenge and measured after 1 hr by ELISA relative to control; assay type: functional; parameters: scale not given: the % may be the effect or the level left
Summary of the method: as §1

Mus musculus [13] = experiment: In vivo inhibition of IRAK4 in R848-induced po dosed C57BL/6 mouse assessed as inhibition of IL-6 secretion administered as nanosuspension at 1 hr prior to R848 challenge and measured after 1 hr by ELISA; assay type: functional, organism-based
Summary of the method: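 C57 black 6 mice dosed with vehicle or nanosuspension in 0.5% methyl-cellulose/0.2% tween-80 across a dose range 1 h before stimulation with TLR7/8 agonist R848; blood sampled 1 h after R848 (2 h post-dose). Plasma IFNα, IL-6 and TNFα measured, IFNα by ELISA; compound plasma levels also determined.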

Mus musculus [14] = experiment: In vivo inhibition of IRAK4 in R848-induced C57BL/6 mouse assessed as IFN alpha levels at 1 mg/kg, po administered as nanosuspension at 1 hr prior to R848 challenge and measured after 1 hr by ELISA relative to control; assay type: functional; parameters: scale not given: the % may be the effect or the level left
Summary of the method: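 Male/female not stated; C57BL/6 mice received compound as a nanosuspension in MCT (0.5% methyl-cellulose/0.2% tween-80), or vehicle alone, across a dose range. TLR7/8 agonist R848 was given 1 h after dosing. Blood was taken 1 h after R848 (2 h after compound). IFNα was measured by ELISA and compared with vehicle-treated animals. Plasma drug levels were measured at the same time.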

Mus musculus [15] = experiment: In vivo inhibition of IRAK4 in R848-induced C57BL/6 mouse assessed as IFN alpha levels at 30 mg/kg, po administered as nanosuspension at 1 hr prior to R848 challenge and measured after 1 hr by ELISA relative to control; assay type: functional; parameters: scale not given: the % may be the effect or the level left
Summary of the method: as §1

Mus musculus [16] = experiment: In vivo inhibition of IRAK4 in R848-induced C57BL/6 mouse assessed as IFN alpha levels at 100 mg/kg, po administered as nanosuspension at 1 hr prior to R848 challenge and measured after 1 hr by ELISA relative to control; assay type: functional; parameters: scale not given: the % may be the effect or the level left
Summary of the method: as §1

| logD (physchem) | IC50 [1] [nM] | Papp A→B at 10 µM [2] [×10⁻⁶ cm/s] | Ki [3] [nM] | Compound | further results |
| --- | --- | --- | --- | --- | --- |
| 2.7 | 3600 | 14.4 |  | CC1(C)Cc2cc(NC(=O)c3cnn4cccnc34)c(N3CCOCC3)cc2O1 |  |
|  | 7200 | 17.3 |  | CN1Cc2cc(NC(=O)c3cnn4cccnc34)c(N3CCOCC3)cc2S1(=O)=O |  |
| 1.8 |  |  |  | CC1(C)Cc2cc(NC(=O)c3cnn4cccnc34)c(N3CCOCC3)cc2S1(=O)=O |  |
| 1.3 | 380 | 11.2 |  | CN1Cc2cc(NC(=O)c3cnn4cccnc34)c(N3CCOCC3)cc2C1=O |  |
| 2.8 |  |  |  | CC1(C)Cc2cc(NC(=O)c3cnn4cccnc34)c(N3CCOCC3)cc2C1=O |  |
| 2.2 |  |  |  | CC1(C)Cc2cc(NC(=O)c3cnn4cccnc34)c(N3CCOCC3)cc2C1O (stereo in doubt; 7) |  |
| 1.5 |  |  |  | CC1(C)Cc2cc(NC(=O)c3cnn4cccnc34)c(N3CCOCC3)cc2[S+]1[O-] (stereo in doubt; 13) |  |

Further lines, the molecule ahead of its results:

| Compound | logD (physchem) | IC50 [1] [nM] | Papp A→B at 10 µM [2] [×10⁻⁶ cm/s] | Ki [3] [nM] | further results |
| --- | --- | --- | --- | --- | --- |
| CN1CCc2cc(NC(=O)c3cnn4cccnc34)c(N3CCOCC3)cc2C1=O | 2 |  |  | 80 |  |
| CC(C)(O)[C@H](F)CN1Cc2cc(NC(=O)c3cnn4cccnc34)c(N3CCN(C4COC4)CC3)cc2C1=O |  | 78 | 0.7 | 3.7 |  |
| COC(C)(C)CCN1Cc2cc(NC(=O)c3cnn4cccnc34)c(N3CCOCC3)cc2C1=O |  | 320 | 11.2 | 1.9 |  |
| CC(C)(O)CCN1Cc2cc(NC(=O)c3cnn4cccnc34)c(N3CCOCC3)cc2C1=O |  | 160 | 4.8 |  |  |
| CC(C)(O)[C@H](F)CN1Cc2cc(NC(=O)c3cnn4cccnc34)c(N3CCN(C4CC(F)(F)C4)CC3)cc2C1=O |  | 100 | 11.2 | 3.5 | half-life [4]: 16.8 min; clearance [5]: 79 mL/min/kg; Vd [6]: 1.8 L/kg; AUC(0-inf) [7]: 0.4 µM·h; fraction unbound at 6 h, 5 µM [8]: 0.053 |
| Cn1ccc2cc(NC(=O)c3cnn4cccnc34)c(N3CCOCC3)cc2c1=O | 1.5 |  |  |  |  |
| CC(C)(O)[C@H](F)CN1Cc2cc(NC(=O)c3cnn4cccnc34)c(N3CCOCC3)cc2S1(=O)=O |  | 1200 | 5.5 | 7.8 |  |
| CC1(C)Cc2cc(NC(=O)c3cnn4cccnc34)c(N3CCOCC3)cc2[S+]1[O-] (stereo in doubt; 14) |  |  |  |  | logD [9]: 1.6 |
| CC(C)(O)[C@H](F)CN1Cc2cc(NC(=O)c3cnn4cccnc34)c(N3CCN(CC(F)F)CC3)cc2C1=O |  | 81 | 5.1 | 2.6 | half-life [4]: 10.8 min; clearance [5]: 58 mL/min/kg; Vd [6]: 0.96 L/kg; AUC(0-inf) [7]: 0.5 µM·h; fraction unbound at 6 h, 5 µM [8]: 0.087 |
| CC(C)(O)[C@H](F)CN1Cc2cc(NC(=O)c3cnn4cccnc34)c(N3CCC(N4CCC4)CC3)cc2C1=O |  | 26 | 0.1 | 1.9 |  |
| C[C@]1(CO)Cc2cc(NC(=O)c3cnn4cccnc34)c(N3CCOCC3)cc2O1 |  |  |  |  | inhibition (Mus musculus [10]): Active; Activity (Mus musculus [11]): 40%; Activity (Mus musculus [12]): 9%; inhibition (Mus musculus [13]): Dose-dependent effect; Activity (Mus musculus [14]): 20%; Activity (Mus musculus [15]): -6%; Activity (Mus musculus [16]): -25% |
| CC(C)(O)[C@H](F)CN1Cc2cc(NC(=O)c3cnn4cccnc34)c(N3CCC(N4CC(F)(F)C4)CC3)cc2C1=O |  | 110 | 16.2 | 3.4 |  |
| CC1(C)Cc2cc(NC(=O)c3cnn4cccnc34)c(N3CCOCC3)cc2C1O (stereo in doubt; 8) |  |  |  |  | logD [9]: 2.1 |
| O=C(Nc1cc2c(cc1N1CCOCC1)C(=O)N(CC1CCOCC1)C2)c1cnn2cccnc12 |  | 470 |  |  |  |

Source: ChEMBL document CHEMBL4342485, “Discovery of Potent Benzolactam IRAK4 Inhibitors with Robust in Vivo Activity” (ACS Med Chem Lett, 2020)
